Results from different studies.
Compare with care: the assays were run in different laboratories.
Target: Serine/threonine-protein kinase 17B (STK17B, Homo sapiens, UniProt O94768)
Residues used in one study (O94768 1-372): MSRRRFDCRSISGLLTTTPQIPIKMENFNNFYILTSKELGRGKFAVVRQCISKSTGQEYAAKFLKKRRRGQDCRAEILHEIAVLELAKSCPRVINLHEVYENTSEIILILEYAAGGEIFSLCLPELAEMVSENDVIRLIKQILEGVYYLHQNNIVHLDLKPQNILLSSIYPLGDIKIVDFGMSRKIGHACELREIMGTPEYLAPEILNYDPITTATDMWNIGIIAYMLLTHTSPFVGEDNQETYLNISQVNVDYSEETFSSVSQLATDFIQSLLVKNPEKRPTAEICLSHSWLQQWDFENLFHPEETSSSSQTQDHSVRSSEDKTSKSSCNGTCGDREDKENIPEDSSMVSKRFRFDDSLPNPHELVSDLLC

O=C(Nc1c[nH]nc1C(=O)NC1CCNCC1)c1cc(F)cc(F)c1  remaining binding (binding, competition with immobilised ligand; 1 µM): 100%
CNC(=O)Nc1ccc2c(c1)[C@@]1(CC2)OC(=O)N(CC(=O)N(Cc2ccc(F)cc2)[C@@H](C)C(F)(F)F)C1=O  remaining binding (cell-free assay, competition with immobilised ligand; 1 µM): 77%
N[C@@H]1CCN(c2nccc(-c3cnn4ncccc34)n2)C1  remaining binding (binding; 1 µM): 100%
O=C(NCc1ncc(C(F)(F)F)cc1Cl)c1ccc2c(c1)C1(CCS(=O)(=O)CC1)[C@H](C1CC1)N2S(=O)(=O)c1ccc(F)cc1  remaining binding (cell-free assay, competition with immobilised ligand; 1 µM): 85%
CN(c1nccc(-c2cnn3ncccc23)n1)C1CC1  remaining binding (binding; 1 µM): 100%
Cn1cc(Cl)c2c(Oc3c(F)cc(Nc4cc(Cl)nc(N)n4)cc3F)ccnc21  remaining binding (cell-free assay, competition with immobilised ligand; 0.1 µM): 84%
CN(C)c1nccc(-c2cnc3ncccn23)n1  remaining binding (binding; 1 µM): 100%
Cc1cnc(Nc2ccc(C(=O)N3CCC(N4CCCC4)CC3)cc2)nc1-c1cc2ccccc2s1  remaining binding (binding, competition with immobilised ligand; 1 µM): 0%
CN(C)c1ncc(F)c(-c2cnn3ncccc23)n1  remaining binding (binding; 1 µM): 87%
C[C@@H](c1ccc(-n2cnc3c(N)ncnc32)cc1)N1CCc2nn(C)c(Cc3ccccc3)c2C1=O  remaining binding (binding, competition with immobilised ligand; 0.1 µM): 100%
CNC(=O)[C@@H]1CC[C@@H](n2c(-c3ccc4cnccc4c3)nc3ccc(C(=O)NCc4cccc(C(N)=O)c4)cc32)C1  remaining binding (binding, competition with immobilised ligand; 1 µM): 99%
C[C@H]1CCN(c2nccc(-c3cnn4ncccc34)n2)C1  remaining binding (binding; 1 µM): 93%
O=C(c1ccc(Nc2ncc(Cl)c(-c3cc4ccccc4s3)n2)cc1)N1CCC(N2CCCC2)CC1  remaining binding (binding, competition with immobilised ligand; 1 µM): 0%
CCCOc1ccc([C@H]2[C@H](C(=O)O)[C@@H](c3ccc4c(c3)OCO4)CN2CC(=O)Nc2c(CC)cccc2CC)cc1  remaining binding (cell-free assay, competition with immobilised ligand; 1 µM): 91%
Nc1ncc2c(n1)-c1c([nH]c3ccc(C#CC4CC4)cc13)CCCC2  remaining binding (binding, competition with immobilised ligand; 1 µM): 96%
COc1ccnn2ncc(-c3ccnc(N(C)C)n3)c12  remaining binding (binding; 1 µM): 100%
c1cncc(-c2cccc(Nc3nccc(NC4CCCCC4)n3)c2)c1  remaining binding (binding, competition with immobilised ligand; 10 µM): 77%
CN(C)C(=O)Cn1cc(-c2nc(C3(c4ccc(-c5cnc(N)nc5)cc4)CC3)no2)cn1  remaining binding (cell-free assay, competition with immobilised ligand; 1 µM): 100%
c1cnn2ncc(-c3ccnc(N4CCC45COC5)n3)c2c1  remaining binding (binding; 1 µM): 100%
CN([C@@H]1CCc2c(CC(=O)O)c3cc(S(C)(=O)=O)ccc3n2C1)S(=O)(=O)c1ccc(F)cc1  remaining binding (cell-free assay, competition with immobilised ligand; 1 µM): 85%
O=C(NCCCN1CCOCC1)c1ccc(Nc2nccc(-c3cc4ccccc4s3)n2)cc1  remaining binding (binding, competition with immobilised ligand; 1 µM): 0%
COc1ncc2cc3ccccc3nc2c1C#N  remaining binding (cell-free assay, competition with immobilised ligand; 5 µM): 100%
